# Laboratory results published in ChEMBL document CHEMBL1138814, “Synthesis, antiviral activity, and mode of action of some 3-substituted 2,5,6-trichloroindole 2'- and 5'-deoxyribonucleosides” (J Med Chem, 2004).
# pIC50: −log10 of the molar value.
# Tests used:
# [1] = Cytotoxicity against KB cells was determined by crystal violet staining and spectrophotometric quantitation of dye eluted from stained cells; assay type: functional, cell-based; settings: Homo sapiens
# Procedure, shortened: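 KB cells were seeded at 3000–5000 per well and incubated overnight. Compound was added at six to eight concentrations for 48 h at 37 °C in CO2, covering two population doublings. Cells were fixed in 95% ethanol and stained with 0.1% crystal violet, and the dye was eluted with acidified ethanol and read at 570 nm. IC50 came from regression of percent inhibition against log concentration.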
# [2] = system: HFF; assay: Inhibitory concentration required against human cytomegalovirus (HCMV) expressed in HFF cells was determined by plaque reduction assay; assay type: functional, cell-based
# Procedure, shortened: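 HCMV Towne strain at about 100 pfu/cm² was adsorbed onto HFF monolayers. Compounds from 10 mg/mL DMSO stocks were diluted in growth medium and added at four to eight concentrations in duplicate wells. After 7–10 days at 37 °C, cells were fixed and stained with crystal violet and plaques counted microscopically. Percent plaque reduction versus no drug was regressed against log concentration to give IC50.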
# [3] = system: HFF; assay: Cytotoxicity produced in stationary HFF cells was determined by microscopic inspection of uninfected cells; assay type: functional, cell-based; settings: Homo sapiens
# Procedure, shortened: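 Cytotoxicity was scored visually by microscopy on stationary HFF cells not affected by virus, at the time of HCMV plaque enumeration, in duplicate wells. IC50 came from linear regression of percent inhibition against log concentration.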
# [4] = Inhibitory concentration required against herpes simplex virus type-1 (HSV-1) expressed in BSC-1 cells was determined by ELISA assay; assay type: functional, cell-based, Cercopithecidae
# Procedure, shortened: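 BSC-1 cells (10 000/well, MEM(E) with 10% calf serum) were incubated overnight. Drug (quadruplicate) and HSV-1 at 100 pfu/well were then added, followed by 3 days at 37 °C. Plates were blocked and probed with HRP-conjugated rabbit anti-HSV-1 antibody, developed with TMB and stopped with H2SO4, with absorbance read at 450 and 570 nm. Percent absorbance reduction versus no drug was regressed against log concentration to give IC50.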
# [5] = system: HFF; assay: Inhibitory concentration required against human cytomegalovirus (HCMV) wild type expressed in HFF cells was determined by plaque reduction assay; assay type: functional, cell-based
# Procedure, shortened: (§1)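 HFF monolayers in 24-well dishes were infected with about 100 pfu HCMV per cm² (wild type Towne; mutant strains carry UL56, UL89 or UL56 + UL89 mutations). After adsorption, drug from 10 mg/mL DMSO stock was diluted in medium and added at four to eight concentrations in duplicate wells. Cells were held 7–10 days at 37 °C, then crystal-violet stained and plaques counted against no-drug controls. IC50 came from linear regression of % inhibition versus log10 concentration, averaged over two experiments.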
# [6] = system: HFF; assay: Inhibitory concentration required against human cytomegalovirus (HCMV) C4 strain (UL56 + UL89 mutant gene) expressed in HFF cells was determined by plaque reduction assay; assay type: functional, cell-based; procedure, shortened: as §1
# [7] = system: HFF; assay: Inhibitory concentration required against human cytomegalovirus (HCMV) D10 strain (UL89 mutant gene) expressed in HFF cells was determined by plaque reduction assay; assay type: functional, cell-based; procedure, shortened: as §1
# [8] = system: HFF; assay: Inhibitory concentration required against human cytomegalovirus (HCMV) r56 strain (UL56 mutant gene) expressed in HFF cells was determined by plaque reduction assay; assay type: functional, cell-based; procedure, shortened: as §1
Compound,pIC50 [1],pIC50 [2],pIC50 [3],pIC50 [4],pIC50 [5],pIC50 [6],pIC50 [7],pIC50 [8]
"N#Cc1c(Cl)n(C2O[C@H](CN=[N+]=[N-])[C@@H](O)C2O)c2cc(Cl)c(Cl)cc12 (single isomer, unassigned)",4.22,5.52,< 4.00,4.82,,,,
"N#Cc1c(Cl)n(C2O[C@H](CF)[C@@H](O)C2O)c2cc(Cl)c(Cl)cc12 (single isomer, unassigned)",4.30,5.57,4.49,4.40,,,,
"OC[C@H]1O[C@@H](n2c(Br)nc3cc(Cl)c(Cl)cc32)C(O)[C@@H]1O (single isomer, unassigned)",< 4.00,,,3.89,6.00,4.54,4.92,5.17
"O=Cc1c(Cl)n(C2O[C@H](CF)[C@@H](O)C2O)c2cc(Cl)c(Cl)cc12 (single isomer, unassigned)",4.70,6.22,4.49,4.70,,,,
"C[C@H]1OC(n2c(Cl)nc3cc(Cl)c(Cl)cc32)C(O)[C@@H]1O (single isomer, unassigned)",,6.44,4.00,,,,,
OC[C@H]1O[C@@H](n2c(Cl)nc3cc(Cl)c(Cl)cc32)C[C@@H]1O,,4.70,< 4.00,,,,,
OC[C@H]1O[C@@H](n2c(Cl)c(-c3ccsc3)c3cc(Cl)c(Cl)cc32)C[C@@H]1O,4.30,4.42,4.49,4.70,,,,
"N#Cc1c(Cl)n(C2O[C@H](CO)[C@@H](O)C2O)c2cc(Cl)c(Cl)cc12 (single isomer, unassigned)",4.46,,,< 4.00,,,,
N#Cc1c(Cl)n([C@H]2C[C@H](O)[C@@H](CO)O2)c2cc(Cl)c(Cl)cc12,4.22,6.52,4.49,4.46,,,,
CC(=O)c1c(Cl)n([C@H]2C[C@H](O)[C@@H](CO)O2)c2cc(Cl)c(Cl)cc12,3.40,6.52,< 4.00,5.10,6.66,5.68,6.12,5.74
Nc1nc2c(ncn2COC(CO)CO)c(=O)[nH]1 [GANCICLOVIR],< 4.00,,< 4.00,5.46,5.92,5.60,5.92,5.92
"CC(=O)c1c(Cl)n(C2O[C@H](CO)[C@@H](O)C2O)c2cc(Cl)c(Cl)cc12 (single isomer, unassigned)",,,,,6.59,5.21,6.14,5.92
"C[C@H]1OC(n2c(Cl)c(C#N)c3cc(Cl)c(Cl)cc32)C(O)[C@@H]1O (single isomer, unassigned)",4.40,6.72,4.49,4.49,,,,
COc1c(C#N)c2cc(Cl)c(Cl)cc2n1[C@H]1C[C@H](O)[C@@H](CO)O1,< 4.00,4.17,< 4.00,4.05,,,,
"[N-]=[N+]=NC[C@H]1OC(n2c(Cl)c(C=O)c3cc(Cl)c(Cl)cc32)C(O)[C@@H]1O (single isomer, unassigned)",4.60,6.49,4.49,5.00,,,,
"C[C@H]1OC(n2c(Cl)c(C=O)c3cc(Cl)c(Cl)cc32)C(O)[C@@H]1O (single isomer, unassigned)",4.60,6.52,4.49,4.70,,,,
"O=Cc1c(Cl)n(C2O[C@H](CO)[C@@H](O)C2O)c2cc(Cl)c(Cl)cc12 (single isomer, unassigned)",4.35,,,4.40,6.34,5.32,6.06,5.74
COc1c(C=O)c2cc(Cl)c(Cl)cc2n1[C@H]1C[C@H](O)[C@@H](CO)O1,4.70,< 4.00,4.00,< 4.00,,,,
CC(=O)c1c(Br)n([C@H]2C[C@H](O)[C@@H](CO)O2)c2cc(Cl)c(Cl)cc12,< 4.00,6.47,< 4.00,< 4.00,,,,
"OC[C@H]1O[C@@H](n2c(Cl)nc3cc(Cl)c(Cl)cc32)C(O)[C@@H]1O (single isomer, unassigned)",3.68,,,3.99,,,,
"CC(=O)OC[C@H]1OC(n2c(Cl)c(C=O)c3cc(Cl)c(Cl)cc32)C(O)[C@@H]1O (single isomer, unassigned)",,,,,6.66,5.48,6.06,5.80
OC[C@H]1O[C@@H](n2c(Cl)c(-c3ccco3)c3cc(Cl)c(Cl)cc32)C[C@@H]1O,4.30,5.44,5.49,4.70,,,,
